Assay results pooled from the literature.
Each line is one published result; the experiments were not run side by side.
Target: SRSF protein kinase 3 (SRPK3, Homo sapiens, UniProt Q9UPE1)

`COc1cc2ncnc(Nc3ccc(Oc4ccccc4)cc3C)c2cc1OC` has an inhibition of 2% (enzyme activity, inhibitor; 1 µM).
The remaining signal of `Nc1ncnc2occ(-c3ccc(NC(=O)Nc4cc(C(F)(F)F)ccc4F)cc3)c12` is reported as 88% (cell-free assay, inhibitor; 20 µM).
For `O=C(Nc1ccc(Oc2ccc(F)cc2)cc1)N1CCc2ncccc2[C@H]1c1ccc(F)cc1`, the remaining binding was 100% (cell-free assay, competition with immobilised ligand; 1 µM).
With `CCN(CC)CCNC(=O)c1c(C)[nH]c(/C=C2\C(=O)Nc3ccc(F)cc32)c1C` the inhibition was -4% (enzyme activity, inhibitor; 0.3 µM).
The remaining binding of `Cc1cc(-n2nc(Cc3cc(F)cc(C(F)(F)F)c3)nc2C)ccc1C(N)=O` is reported as 100% (cell-free assay, competition with immobilised ligand; 1 µM).
With `CCCS(=O)(=O)Nc1ccc(F)c(C(=O)c2c[nH]c3ncc(-c4ccc(Cl)cc4)cc23)c1F` the inhibition was under 10% (enzyme activity, inhibitor; 1 µM).
With `Cn1c2c(c3ccc(Cl)c(Cl)c31)C(C#N)C1(CCN(C(=O)OC(C)(C)C)CC1)NC2=O` (racemic) the ΔTm was 0 °C (thermal stability, DSF; 10 µM).
`CC1=C(C#N)[C@@H](c2ccc3[nH]nc(C)c3c2)C(C#N)=C(c2ccc(Cl)cc2)N1` has a remaining binding of 100% (cell-free assay, competition with immobilised ligand; 1 µM).
`CNC(=O)c1cc(Oc2ccc(NC(=O)Nc3ccc(Cl)c(C(F)(F)F)c3)cc2)ccn1` has an inhibition of 60% (enzyme activity, inhibitor; 10 µM).
With `CC(=O)Nc1c(C(C)=O)c(=O)n(C)c2nc(-c3ccc(Cl)cc3Cl)c(-c3ccc(Cl)cc3)cc12` the remaining binding was 100% (cell-free assay, competition with immobilised ligand; 1 µM).
The remaining activity of `CC(C)(C)c1nc(-c2cccc(NS(=O)(=O)c3c(F)cccc3F)c2F)c(-c2ccnc(N)n2)s1` is reported as 105% (enzyme activity, inhibitor, radiometric; 1 µM).
For `Cc1ccc(Nc2nccc(N(C)c3ccc4c(C)n(C)nc4c3)n2)cc1S(N)(=O)=O`, the inhibition was 3% (enzyme activity, inhibitor; 10 µM).
For `CCN(CC)c1ccc(C2=NNC(=O)CC2C)cc1[N+](=O)[O-]` (centres unmarked), the remaining activity was 111% (enzyme activity, inhibitor; 10 µM).
The ΔTm of `Cn1c2c(c3ccc(Cl)c(Cl)c31)C(C#N)C(C)(C)NC2=O` (centres unmarked) is reported as 1.5 °C (thermal stability, DSF; 10 µM).
`Cc1ccc(C(=O)Nc2ccc(CN3CCN(C)CC3)c(C(F)(F)F)c2)cc1C#Cc1cnc2cccnn12` gave a remaining activity of 96% (enzyme activity, inhibitor; 23.5 nM).
For `Cn1c2c(c3ccc(Cl)c(Cl)c31)C(C#N)C1(CCNCC1)NC2=O` (racemic), the ΔTm was 1.9 °C (thermal stability, DSF; 10 µM).
`COc1cc(-c2cn(C3CCc4c(F)cccc4N(CC(F)(F)F)C3=O)nn2)ccc1-n1cnc(C)c1` (centres unmarked) has a remaining binding of 100% (cell-free assay, competition with immobilised ligand; 1 µM).
`CN1CC(Oc2cnc(C#N)cc2-c2ccn3nc(NC(=O)C4CC4)cc3c2)C1` gave an inhibition of -3% (enzyme activity, inhibitor; 1 µM).
For `O=c1nc(-c2ccccn2)sc2ccccc12`, the remaining binding was 100% (binding, competition with immobilised ligand; 1 µM).
The remaining activity of `COc1cc(Cl)c(C(=O)N[C@@H](CN[C@H]2CC[C@@H](N)CC2)Cc2ccc(C#N)cc2)cc1-c1ccc(CN[C@H](C)c2ccc(C)cc2)o1` is reported as 96% (enzyme activity, inhibitor; 1 µM).
